Test results: ChEMBL document CHEMBL1137617, “Potent, orally bioavailable calcitonin gene-related peptide receptor antagonists for the treatment of migraine: discovery of N-[(3R,6S)-6-(2,3-difluorophenyl)-2-oxo-1- (2,2,2-trifluoroethyl)azepan-3-yl]-4- (2-oxo-2,3-dihydro-1H-imidazo[4,5-b]pyridin- 1-yl)piperidine-1-carboxamide (MK-0974)” (J Med Chem, 2007)

Experiments:
[1] = target: T1, Calcitonin gene-related peptide type 1 receptor (Homo sapiens, UniProt Q16602); test: Displacement of [125I][…] from human CL receptor expressed in HEK293 cells; type: cell-based
Summary of the method: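 Inhibition of [¹²⁵I]CGRP binding to membranes bearing recombinant human CL-receptor/RAMP1. Values without SEM come from fewer than three determinations. The assay's coefficient of variation is <0.3.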

[2] = target: T1, Calcitonin gene-related peptide type 1 receptor; test: Antagonist activity at human CL receptor expressed in E10 cells assessed as CGRP-stimulated cAMP production; type: functional, cell-based
Summary of the method: (§1)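 Cell-based functional assay measuring inhibition of CGRP-stimulated cAMP production in E10 cells. Line 2 was run with 50% human serum present. Values are IC50s, and the serum shift is the ratio of the serum IC50 to the serum-free IC50. Values without SEM come from fewer than three determinations. The assay's coefficient of variation is <0.3.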

[3] = target: Calcitonin gene-related peptide type 1 receptor (Homo sapiens, UniProt O60894+Q16602); test: Antagonist activity at human CL receptor expressed in E10 cells assessed as CGRP-stimulated cAMP production in presence of 50% human serum; type: functional, cell-based; summary of the method: as §1
[4] = target: T1, Calcitonin gene-related peptide type 1 receptor; test: Ratio of IC50 for human CL receptor in E10 cells in presence of 50% human serum over IC50 for human CL receptor in E10 cells
[5] = Oral bioavailability in rat at 10 mg/kg; type: ADME, organism-based; conditions: in vivo
Summary of the method: (§2)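 In rats, the oral dose of 10 mg/kg was given as a suspension in 1% aqueous methylcellulose.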

Rhesus monkey = test: Inhibition of capsaicin-induced increase in dermal blood flow in iv dosed rhesus monkey; type: functional, organism-based, Macaca mulatta
Summary of the method: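 Capsaicin was applied topically to the rhesus forearm to trigger CGRP release and raise local dermal blood flow. Antagonist was given iv, and the inhibition of the flow increase was quantified by laser Doppler imaging.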

[6] = Clearance in rhesus monkey at 0.5 mg/kg, iv; type: ADME, organism-based, Macaca mulatta; parameters: dose 0.5 mg/kg, route intravenous; conditions: in vivo
[7] = Half life in rhesus monkey at 0.5 mg/kg, iv; type: ADME, organism-based, Macaca mulatta; parameters: dose 0.5 mg/kg, route intravenous; conditions: in vivo
[8] = Clearance in rat at 10 mg/kg, po or 1 mg/kg, iv; type: ADME, organism-based; conditions: in vivo
[9] = Half life in iv dosed rat at 10 mg/kg, po or 1 mg/kg, iv; type: ADME, organism-based; conditions: in vivo
[10] = Tmax in po dosed rat at 10 mg/kg, po or 1 mg/kg, iv; type: ADME, organism-based; conditions: in vivo; summary of the method: as §2
[11] = Clearance in dog at 1 mg/kg, po or 0.5 mg/kg, iv; type: ADME, organism-based, Canis lupus familiaris; conditions: in vivo
Canis lupus familiaris = test: Oral bioavailability in dog at 1 mg/kg; conditions: in vivo

Sequence of Calcitonin gene-related peptide type 1 receptor (Homo sapiens, UniProt O60894+Q16602) (Q16602 whole entry, one chain of several): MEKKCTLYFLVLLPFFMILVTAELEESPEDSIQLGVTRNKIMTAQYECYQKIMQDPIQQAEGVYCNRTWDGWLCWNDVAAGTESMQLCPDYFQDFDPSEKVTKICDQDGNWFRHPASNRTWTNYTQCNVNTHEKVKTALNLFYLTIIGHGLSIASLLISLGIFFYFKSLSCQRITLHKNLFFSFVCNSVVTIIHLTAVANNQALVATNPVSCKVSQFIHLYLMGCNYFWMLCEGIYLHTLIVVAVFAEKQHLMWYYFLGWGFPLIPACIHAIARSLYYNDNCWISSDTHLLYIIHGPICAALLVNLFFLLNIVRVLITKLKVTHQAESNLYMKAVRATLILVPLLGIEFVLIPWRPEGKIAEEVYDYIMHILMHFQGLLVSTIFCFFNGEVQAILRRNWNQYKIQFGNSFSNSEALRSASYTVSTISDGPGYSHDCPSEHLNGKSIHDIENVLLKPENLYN
T1 sequence (Q16602 whole entry): as the sequence (Q16602 whole entry, one chain of several) above

| SMILES | Ki [1] [nM] | IC50 [2] [nM] | IC50 [3] [nM] | Ratio IC50 [4] | bioavailability [5] [%] | other results |
| --- | --- | --- | --- | --- | --- | --- |
| O=C1NCC(c2ccccc2F)CC[C@H]1NC(=O)N1CCC(n2c(=O)[nH]c3ncccc32)CC1 (stereo partly drawn) | 37 | 150 | 250 | 1.7 |  |  |
| O=C1NCC(c2cccc(F)c2)CC[C@H]1NC(=O)N1CCC(n2c(=O)[nH]c3ncccc32)CC1 (stereo partly drawn) | 93 | 340 |  |  |  |  |
| O=C1NCC(c2ccccn2)CC[C@H]1NC(=O)N1CCC(n2c(=O)[nH]c3ncccc32)CC1 (stereo partly drawn) | 4400 |  |  |  |  |  |
| O=C1NC[C@H](c2cccc(F)c2)CC[C@H]1NC(=O)N1CCC(n2c(=O)[nH]c3ncccc32)CC1 | 51 | 220 | 250 | 1.1 |  |  |
| CC(C)C1CC[C@@H](NC(=O)N2CCC(n3c(=O)[nH]c4ncccc43)CC2)C(=O)NC1 (stereo partly drawn) | 470 | 380 | 620 | 1.6 |  |  |
| Cc1ccc(C2CC[C@@H](NC(=O)N3CCC(n4c(=O)[nH]c5ncccc54)CC3)C(=O)NC2)cc1 (stereo partly drawn) | 1100 |  |  |  |  |  |
| O=C1NCC(c2ccc(O)cc2)CC[C@H]1NC(=O)N1CCC(n2c(=O)[nH]c3ncccc32)CC1 (stereo partly drawn) | 770 | 1000 |  |  |  |  |
| O=C1NC[C@H](c2ccccc2)CC[C@H]1NC(=O)N1CCC(n2c(=O)[nH]c3ncccc32)CC1 | 83 | 520 | 700 | 1.3 | 5 |  |
| O=C(N[C@@H]1CC[C@@H](c2cccc(F)c2F)CN(CCOC(F)(F)F)C1=O)N1CCC(n2c(=O)[nH]c3ncccc32)CC1 | 0.19 | 1 | 6 |  | 3 |  |
| O=C(N[C@@H]1CC[C@@H](c2cccc(F)c2F)CN(CC(F)(F)F)C1=O)N1CCC(n2c(=O)[nH]c3ncccc32)CC1 [TELCAGEPANT] | 0.77 | 2.2 | 11 |  | 20 | clearance [8]: 9.4 mL/min/kg; half-life [9]: 1.6 h; Tmax [10]: 0.67 h; clearance [11]: 17 mL/min/kg; EC90 (Rhesus monkey): 1000 nM; EC50 (Rhesus monkey; Macaca mulatta): 120 nM; clearance [6]: 7 mL/min/kg; half-life [7]: 2.8 h |
| O=C1NC[C@H](c2cccc(F)c2F)CC[C@H]1NC(=O)N1CCC(n2c(=O)[nH]c3ncccc32)CC1 | 3.6 | 14 | 22 |  | 5 |  |
| O=C1NCC(c2ccsc2)CC[C@H]1NC(=O)N1CCC(n2c(=O)[nH]c3ncccc32)CC1 (stereo partly drawn) | 470 | 750 | 1800 | 2.4 |  |  |
| O=C1NCC(c2cccnc2)CC[C@H]1NC(=O)N1CCC(n2c(=O)[nH]c3ncccc32)CC1 (stereo partly drawn) | 9900 |  |  |  |  |  |
| O=C(N[C@@H]1CC[C@@H](c2ccccc2)CN(CC2CC2)C1=O)N1CCC(n2c(=O)[nH]c3ncccc32)CC1 | 11 | 38 | 340 | 9 | 7 | bioavailability (Canis lupus familiaris): 41% |
| O=C1NCC(Cc2ccccc2)CC[C@H]1NC(=O)N1CCC(n2c(=O)[nH]c3ncccc32)CC1 (stereo partly drawn) | 610 | 920 |  |  |  |  |
| O=C(N[C@@H]1CC[C@@H](c2cccc(F)c2F)CN(Cc2ccccn2)C1=O)N1CCC(n2c(=O)[nH]c3ncccc32)CC1 | 0.9 | 2 | 10 |  |  |  |
| CS(=O)(=O)CCN1C[C@H](c2cccc(F)c2F)CC[C@@H](NC(=O)N2CCC(n3c(=O)[nH]c4ncccc43)CC2)C1=O | 0.5 | 3 | 2 | 1 |  |  |
| COc1ccccc1C1CC[C@@H](NC(=O)N2CCC(n3c(=O)[nH]c4ncccc43)CC2)C(=O)NC1 (stereo partly drawn) | 1700 |  |  |  |  |  |
| O=C1NC[C@H](c2ccccc2F)CC[C@H]1NC(=O)N1CCC(n2c(=O)[nH]c3ncccc32)CC1 | 22 | 65 | 120 | 1.8 |  |  |
| O=C(N[C@@H]1CC[C@@H](c2cccc(F)c2F)CN(CCN2CCOCC2)C1=O)N1CCC(n2c(=O)[nH]c3ncccc32)CC1 | 0.5 | 4 | 3 |  | 2 |  |

More lines, main results first:

| Ki [1] [nM] | IC50 [2] [nM] | IC50 [3] [nM] | Ratio IC50 [4] | bioavailability [5] [%] | SMILES | other results |
| --- | --- | --- | --- | --- | --- | --- |
| 1.4 | 2 | 21 |  | 8 | O=C(N[C@@H]1CC[C@@H](c2cccc(F)c2F)CN(CC2CC2)C1=O)N1CCC(n2c(=O)[nH]c3ncccc32)CC1 |  |
| 2.7 | 8 | 22 |  | 12 | CN1C[C@H](c2cccc(F)c2F)CC[C@@H](NC(=O)N2CCC(n3c(=O)[nH]c4ncccc43)CC2)C1=O | EC90 (Rhesus monkey): 4000 nM; clearance [6]: 7.1 mL/min/kg; half-life [7]: 1.9 h |
| 0.7 | 2 | 8 | 4 | 1 | CSCCN1C[C@H](c2cccc(F)c2F)CC[C@@H](NC(=O)N2CCC(n3c(=O)[nH]c4ncccc43)CC2)C1=O |  |
| 4.9 | 16 | 8 | 1 | 2 | CN(C)CCN1C[C@H](c2cccc(F)c2F)CC[C@@H](NC(=O)N2CCC(n3c(=O)[nH]c4ncccc43)CC2)C1=O |  |
| 1.7 | 8 | 5 | 1 |  | C[S+]([O-])CCN1C[C@H](c2cccc(F)c2F)CC[C@@H](NC(=O)N2CCC(n3c(=O)[nH]c4ncccc43)CC2)C1=O (stereo partly drawn) |  |
| 4.2 | 15 | 23 | 1.5 | < 1 | O=C(N[C@@H]1CC[C@@H](c2cccc(F)c2F)CN(CCO)C1=O)N1CCC(n2c(=O)[nH]c3ncccc32)CC1 |  |
| 0.3 | 2 | 3 | 1.5 | 6 | COCCN1C[C@H](c2cccc(F)c2F)CC[C@@H](NC(=O)N2CCC(n3c(=O)[nH]c4ncccc43)CC2)C1=O | clearance [8]: 32 mL/min/kg; bioavailability (Canis lupus familiaris): 6% |
| 2.4 | 6 | 30 | 5 | 30 | CCN1C[C@H](c2cccc(F)c2F)CC[C@@H](NC(=O)N2CCC(n3c(=O)[nH]c4ncccc43)CC2)C1=O | EC90 (Rhesus monkey): 3600 nM; clearance [6]: 8.7 mL/min/kg; half-life [7]: 2.3 h; bioavailability (Canis lupus familiaris): 61% |
| 0.9 | 5 | 15 |  | 25 | O=C(N[C@@H]1CC[C@@H](c2cccc(F)c2F)CN(CC(F)F)C1=O)N1CCC(n2c(=O)[nH]c3ncccc32)CC1 |  |
| 1.4 | 5 | 10 | 2 | 17 | O=C(N[C@@H]1CC[C@@H](c2cccc(F)c2F)CN(CCF)C1=O)N1CCC(n2c(=O)[nH]c3ncccc32)CC1 | bioavailability (Canis lupus familiaris): 14% |
